The values that follow come from paper PMC11661456 (Science Advances, 2024).

Assay [1] has as its target T1, AbBioC (Acinetobacter baumannii, UniProt A0A1E3M3A7).
T1 sequence (A0A1E3M3A7 1-249): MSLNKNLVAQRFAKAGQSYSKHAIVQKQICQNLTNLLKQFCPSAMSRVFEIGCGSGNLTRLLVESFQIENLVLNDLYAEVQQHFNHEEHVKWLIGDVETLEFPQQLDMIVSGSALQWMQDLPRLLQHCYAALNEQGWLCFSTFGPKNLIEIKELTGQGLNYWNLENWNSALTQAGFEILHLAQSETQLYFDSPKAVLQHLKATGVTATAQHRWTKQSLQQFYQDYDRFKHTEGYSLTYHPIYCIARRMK
The assay is described as follows: Isothermal titration calorimetry of ligand binding to AbBioC. On the set-up: species or system A. baumannii. The settings on record: for binding stoichiometry (N): ITC, single binding site model, mean ± SD (n = 3). Summed up: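 His6-SUMO-tagged AbBioC, Ni-NTA purified. ITC at 25°C in 20 mM tris (pH 8.0), 300 mM NaCl. AbBioC (20 μM) in cell, titrated with SAM or test compound (200 μM) in 20 injections: 0.4 μl first, then 2.0 μl every 120 s. Data fitted to single-site model; N and Kd given as mean ± SD of three replicates.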

For assay [2], the system named is BcBioC. To be noted: in vitro; cited from earlier work.
Assay [3] relates to bioC-expressing bacterium. The assay is described as follows: Effect of free SIN on viability of bioC-expressing bacterium. The class given is cell-based. The settings on record: free (not nanoparticle-loaded) SIN.
Assay [4] concerns the target T2, AbBioC methyltransferase (Acinetobacter baumannii, UniProt A0A1E3M3A7).
T2 sequence (A0A1E3M3A7 1-249): T1 sequence (A0A1E3M3A7 1-249)
The class given is biochemical, A. baumannii.

The test system of assay [5] is mcr-1–harboring K. pneumoniae. The assay is described as follows: Bacterial lysis assay, mcr-1-harboring K. pneumoniae. The class given is cell-based. The settings on record: colistin 8 μg/ml; MCR-1-expressing K. pneumoniae ΔbioC (FYJ6186).
Assay [6] has as its system K. pneumoniae. Put plainly: Colistin E-test. The class given is cell-based. The settings on record: ATCC 43816 upon MCR-1 expression.
For assay [7], the system named is A. baumannii. The assay is described as follows: Colistin E-test. The class given is cell-based.
Assay [8] concerns mcr-1–expressing A. baumannii. The assay is described as follows: Bacterial lysis assay, mcr-1-expressing A. baumannii. The class given is cell-based. Summed up: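 mcr-1–bearing A. baumannii and its ΔbioC mutant washed three times in biotin-free PBS, then seeded at 2 × 10^8 CFU/ml into 2 ml PBS with or without colistin (8 μg/ml). PBS-only groups served as untreated controls. Positive control arms used a reference inhibitor (4 μg/ml) alone, colistin (8 μg/ml) alone, or both together.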

“Also recorded” adds a separate entry of the source.

For orientation: Kd means a measure of binding affinity in units of concentration. High values mean a looser complex, low ones a tighter complex. Turning to `C[S+](CC[C@H](N)C(=O)[O-])C[C@H]1O[C@@H](n2cnc3c(N)ncnc32)[C@H](O)[C@@H]1O` (stereo partly drawn) [SAM, S-adenosyl-L-methionine], in assay [1], the affinity, expressed as Kd, was 2570 ± 750 nM and the “binding stoichiometry (N)” value was determined as 0.95 ± 0.13.
In general, Ki refers to the dissociation constant of the complex between target and ligand, obtained from inhibition or displacement. On to `Nc1ncnc2c1ncn2[C@@H]1O[C@H](C[C@@H](N)CC[C@H](N)C(=O)O)[C@@H](O)[C@H]1O` [SIN, sinefungin], for which, in assay [2], the “inactivation of BcBioC enzyme” value is recorded as “efficiently inactivate”. For the same compound, the “ability of free SIN to diminish bacterial viability” value in assay [3] was “inability”. In assay [1], the Kd was 808 ± 135 nM and the “binding stoichiometry (N)” value came out at 1.180 ± 0.008. The “binding affinity of SIN compared with SAM (fold, Kd)” value in assay [1] (ITC Kd of SIN versus the physiological ligand SAM) is recorded as “around threefold”. Moreover, the Ki in assay [4] was approximately 370 nM. Moreover, the “effect on the ability of AbBioC to initiate biotin synthesis” value in assay [4] (DTB/biotin bioassay, in vitro reconstituted system) is “efficiently interferes; also recorded: effectively kills AbBioC”.
As for colistin, the “bacterial killing by colistin of the ΔbioC mutant” value is reported as “fails to render the K. pneumoniae ΔbioC mutant insusceptible” in assay [5] and “resensitize; also recorded: vulnerability” in assay [8] (colistin 8 μg/ml, mcr-1–expressing A. baumannii ΔbioC (FYJ6181)). Besides, the “colistin MIC (E-test)” value turned out to be 32 µg/mL in assay [6]; 8.0 µg/mL in assay [7] (AB18PR065 + mcr-4.3, 0.2% glu M9); 4.0 µg/mL in assay [7] (ATCC 17978 + plasmid-borne mcr-1, LB); 0.5 µg/mL in assay [7] (ATCC 17978 without mcr-1, LB). Besides, the “bacterial lysis / viability” value in assay [8] (colistin 8 μg/ml alone, FYJ6179 in PBS, 20 hours) is reported as “neither MAC13772 inhibitor (4 μg/ml) nor colistin (8 μg/ml) lysed bacterial cells”.
